# Data published in ChEMBL document CHEMBL2169798, “Discovery of a Plasmodium falciparum glucose-6-phosphate dehydrogenase 6-phosphogluconolactonase inhibitor (R,Z)-N-((1-ethylpyrrolidin-2-yl)methyl)-2-(2-fluorobenzylidene)-3-oxo-3,4-dihydro-2H-benzo[b][1,4]thiazine-6-carboxamide (ML276) that reduces parasite growth in vitro” (J Med Chem, 2012).
# pIC50: −log10 of the molar value. Activity calls are given as the source filed them. The rule behind the calls is not given here.
# Assays:
# Hepatocyte = experiment: Toxicity against Fa2N-4 immortalized human hepatocytes; format: cell-based; conditions: read-out: LC50 (the source's name)
# [1] = Permeability of the compound at donor pH 5 by PAMPA; format: ADME
# Plasmodium falciparum [2] = experiment: Antimalarial activity against chloroquine-resistant Plasmodium falciparum Dd2 cells assessed as Plasmodium falciparum growth inhibition after 72 hrs by isotopic drug sensitivity assay; format: functional, organism-based; conditions: Dd2, 72 h
# Outline: (§1)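 Infected RBCs plated at 0.25% parasitemia (>70% rings), 1.25% hematocrit, hypoxanthine-free medium; serial compound concentrations, chloroquine control. 48 h incubation, then 0.5 μCi 3H-hypoxanthine for another 24 h. Cells harvested on glass fibre filters, radioactivity counted as growth measure. IC50 by non-linear regression; run twice, each in triplicate.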
# [3] = Aqueous solubility in pION's buffer at pH 6.2; format: physicochemical
# Plasma [4] = experiment: Stability in mouse plasma assessed as compound remaining after 3 hrs; format: ADME, cell-free
# Plasma [5] = experiment: Plasma protein binding in mouse at 10 uM; format: ADME, cell-free
# [6] = target: T1, Glucose-6-phosphate 1-dehydrogenase (Plasmodium falciparum, UniProt Q25856); experiment: Inhibition of Plasmodium falciparum glucose-6-phosphate dehydrogenase after 45 mins by orthogonal assay
# T1 sequence (Q25856 whole entry): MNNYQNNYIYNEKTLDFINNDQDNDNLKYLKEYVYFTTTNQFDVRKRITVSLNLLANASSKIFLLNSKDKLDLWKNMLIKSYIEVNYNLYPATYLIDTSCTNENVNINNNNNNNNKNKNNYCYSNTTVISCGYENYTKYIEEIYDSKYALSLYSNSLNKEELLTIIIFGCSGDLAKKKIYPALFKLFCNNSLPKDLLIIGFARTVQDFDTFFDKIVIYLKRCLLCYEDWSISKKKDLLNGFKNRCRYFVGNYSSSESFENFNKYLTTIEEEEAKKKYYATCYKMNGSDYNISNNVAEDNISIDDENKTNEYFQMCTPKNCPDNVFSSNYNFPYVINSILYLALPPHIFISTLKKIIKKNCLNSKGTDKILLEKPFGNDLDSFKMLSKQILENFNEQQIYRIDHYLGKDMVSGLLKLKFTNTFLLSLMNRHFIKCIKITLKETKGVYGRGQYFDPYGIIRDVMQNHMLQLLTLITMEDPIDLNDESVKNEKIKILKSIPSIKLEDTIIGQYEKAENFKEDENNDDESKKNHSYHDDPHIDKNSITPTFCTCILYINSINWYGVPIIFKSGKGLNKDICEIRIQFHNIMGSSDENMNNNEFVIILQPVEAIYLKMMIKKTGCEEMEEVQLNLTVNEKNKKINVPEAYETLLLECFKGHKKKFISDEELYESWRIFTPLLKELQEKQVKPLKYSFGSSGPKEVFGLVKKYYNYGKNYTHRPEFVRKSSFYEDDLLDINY
# Outline: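 Direct NADPH read without coupling: PfGluPho (0.4 μg/mL enzyme solution) in 50 mM Tris pH 7.5, 0.005% Tween 20, 1 mg/mL BSA; substrate 40 μM G6P, 6 μM NADP+, 6.6 mM MgCl2.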
# Plasma [7] = experiment: Stability in human plasma assessed as compound remaining after 3 hrs; format: ADME, cell-free
# [8] = Permeability of the compound at donor pH 6.2 by PAMPA; format: ADME
# Plasmodium falciparum [9] = experiment: Antimalarial activity against chloroquine-sensitive Plasmodium falciparum 3D7 cells assessed as Plasmodium falciparum growth inhibition after 72 hrs by isotopic drug sensitivity assay; format: functional, organism-based; conditions: 3D7, 72 h; outline: as §1
# Plasma [10] = experiment: Plasma protein binding in human at 10 uM; format: ADME, cell-free
# [11] = Permeability of the compound at donor pH 7.4 by PAMPA; format: ADME
# [12] = Aqueous solubility in pION's buffer at pH 5; format: physicochemical
# Liver microsomes = experiment: Stability in human liver microsomes assessed as compound remaining after 1 hr; format: ADME, Microsome
# [13] = Aqueous solubility in pION's buffer at pH 7.4; format: physicochemical
# Plasmodium falciparum [14] = experiment: Competitive inhibition of Plasmodium falciparum glucose-6-phosphate dehydrogenase-6-phosphogluconolactonase using glucose-6-phosphate as substrate by Lineweaver-Burk plot analysis
# Outline: (§2)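 PfGluPho at 0.2 μg/mL final, with 0.005% Tween 20, 3.3 mM MgCl2, 1 mM TCEP and 0.05 M Tris. G6P was varied at 5 μM NADP+; NADP+ was varied at 25 μM G6P. Compound was titrated at the same time. NADPH fluorescence (ex340/em460) was followed for 10 min and initial slopes taken. Lineweaver-Burk plots gave Km and Vmax, and α came from a rate equation.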
# [15] = target: T1, Glucose-6-phosphate 1-dehydrogenase; experiment: Inhibition of Plasmodium falciparum glucose-6-phosphate dehydrogenase after 2 hrs by resazurin/diaphorasecoupled assay
# Liver = experiment: Stability in mouse liver microsomes assessed as compound remaining after 1 hr; format: ADME, Microsome
# [16] = target: Glucose-6-phosphate 1-dehydrogenase (Homo sapiens, UniProt P11413); experiment: Inhibition of human glucose-6-phosphate dehydrogenase after 90 mins by resazurin/diaphorasecoupled assay
# Chain of Glucose-6-phosphate 1-dehydrogenase (Homo sapiens, UniProt P11413) (P11413 whole entry): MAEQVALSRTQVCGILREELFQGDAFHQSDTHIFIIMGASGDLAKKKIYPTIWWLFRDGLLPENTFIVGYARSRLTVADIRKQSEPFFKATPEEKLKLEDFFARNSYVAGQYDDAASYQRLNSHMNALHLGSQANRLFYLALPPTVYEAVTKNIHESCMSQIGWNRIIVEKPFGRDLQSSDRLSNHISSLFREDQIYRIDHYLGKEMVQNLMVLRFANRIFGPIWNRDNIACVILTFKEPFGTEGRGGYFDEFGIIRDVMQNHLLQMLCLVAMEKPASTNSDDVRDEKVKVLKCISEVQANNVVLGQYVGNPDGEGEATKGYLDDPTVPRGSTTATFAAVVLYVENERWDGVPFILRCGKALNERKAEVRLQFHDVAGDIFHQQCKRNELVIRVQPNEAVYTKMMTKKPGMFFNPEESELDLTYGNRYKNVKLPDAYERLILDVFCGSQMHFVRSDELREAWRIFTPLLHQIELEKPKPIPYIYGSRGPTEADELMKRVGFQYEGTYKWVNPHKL
# Outline: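 Dose response with a top final concentration of […] and 0.8% final DMSO, in 50 mM Tris pH 7.5, 0.005% Tween 20 and 1 mg/mL BSA. The enzyme solution held 0.05 μg/mL hG6PD. The substrate solution held 0.64 mM G6P, 12 μM NADP+, 6.6 mM MgCl2, 2 U/mL diaphorase and 0.28 mM resazurin.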
# Plasma [17] = experiment: Plasma protein binding in human at 1 uM; format: ADME, cell-free
# Plasmodium falciparum [18] = experiment: Mixed type inhibition of Plasmodium falciparum glucose-6-phosphate dehydrogenase-6-phosphogluconolactonase using NADP+ as substrate by Lineweaver-Burk plot analysis; outline: as §2
# [19] = Blood brain barrier permeability of the compound at pH 7.4 by PAMPA; format: ADME
# Plasma [20] = experiment: Plasma protein binding in mouse at 1 uM; format: ADME, cell-free
# [21] = Aqueous solubility in PBS buffer at pH 7.4; format: physicochemical
# [22] = Chemical stability in PBS buffer at pH 7.4 at 10 uM up to 18 hrs by RP-LCMS analysis in presence of glutathione; format: physicochemical; conditions: pH 7.4, 18 h
# Outline: (§3)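 Compound from a 1 mM DMSO stock, final 10 μM with 1% DMSO, in PBS pH 7.4 with 5 equivalents glutathione (from a 10 mM PBS stock), shaken in capped glass vials at 23 °C. Aliquots were analysed by RP-HPLC-MS on a C18 column at 0, 0.5, 1, 2, 4, 6, 18 and […]. Percent remaining versus 0 h was taken from peak AUC.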
# [23] = Drug degradation in PBS buffer assessed as compound depletion at pH 7.4 after 24 hrs by RP-LCMS analysis in presence of glutathione; format: physicochemical; conditions: PBS buffer with glutathione, read-out: Drug metabolism; outline: as §3
# [24] = Drug degradation in PBS buffer assessed as compound depletion at pH 7.4 after 30 mins by RP-LCMS analysis in presence of glutathione; format: physicochemical; conditions: pH 7.4, 0.5 h; outline: as §3
smiles,measurement,setting,value
CCN1CCC[C@@H]1CNC(=O)c1ccc2c(c1)NC(=O)/C(=C/c1ccccc1F)S2,CC50,Hepatocyte,> 50000 nM
same,permeability,[1],29 ×10⁻⁶ cm/s
same,pIC50,Plasmodium falciparum [2],5.43
same,solubility,[3],> 296 µM
same,Stability,Plasma [4],80.84%
same,PPB,Plasma [5],98.34%
same,pIC50,[6],5.72
same,Stability,Plasma [7],90.98%
same,permeability,[8],737 ×10⁻⁶ cm/s
same,pIC50,Plasmodium falciparum [9],5.63
same,PPB,Plasma [10],97.98%
same,permeability,[11],806 ×10⁻⁶ cm/s
same,solubility,[12],> 296 µM
same,Stability,Liver microsomes,60.53%
same,solubility,[13],69 µM
same,inhibition,Plasmodium falciparum [14],Active
same,pIC50,[15],6.05
same,Stability,Liver,37.57%
same,pIC50,[16],< 4.10
same,PPB,Plasma [17],98.39%
same,inhibition,Plasmodium falciparum [18],Active
same,permeability,[19],233 ×10⁻⁶ cm/s
same,PPB,Plasma [20],98.95%
same,solubility,[21],166 µM
C=C(CC)C(=O)c1ccc(OCC(=O)O)c(Cl)c1Cl [ETHACRYNIC ACID],Stability,[22],Stable
same,degraded at 24 h,[23],97%
same,Drug metabolism,[24],Active
